Measured values: ChEMBL document CHEMBL1140795, “Antimicrobial activities of the bromophenols from the red alga Odonthalia corymbifera and some synthetic derivatives” (2008)
Values after ≈ are worked out from the molar mass of the structure shown.

Legend:
Micrococcus luteus = assay: Antibacterial activity against Micrococcus luteus IFC 12708 after 24 hrs; type: functional
Procedure, shortened: (§1)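 Bacteria were grown overnight in LB broth at 37 °C, harvested by centrifugation and washed twice with sterile water. Test compounds were dissolved as DMSO stocks and serially diluted twofold in Standard method broth. Wells received broth containing about 10⁵ cfu/ml of bacteria and were incubated 24 h at 37 °C. The MIC was recorded.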

Escherichia coli = assay: Antibacterial activity against Escherichia coli ATCC 25922 after 24 hrs; type: functional; conditions: ATCC 25922, 24 h; procedure, shortened: as §1
Candida albicans = assay: Antifungal activity against Candida albicans ATCC 10231 after 48 to 72 hrs; type: functional
Procedure, shortened: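 C. albicans ATCC 10231 was grown 48 h at 28 °C in YPD broth (1% yeast extract, 2% peptone, 2% dextrose), centrifuged and washed twice with sterile water. Compounds were dissolved in DMSO and serially diluted twofold in potato dextrose broth. Wells received broth containing about 10³ cells/ml and were incubated 48–72 h at 28 °C. The MIC was recorded.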

Trichophyton rubrum = assay: Antifungal activity against Trichophyton rubrum IFO 9185 after 48 to 72 hrs; type: functional
Procedure, shortened: (§2)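 Filamentous fungi were grown on potato dextrose agar for 2 weeks at 28 °C. Spores were washed three times in sterile water and resuspended at 10⁵ spores/ml. Compounds were dissolved in DMSO and serially diluted twofold in potato dextrose broth. Wells received broth containing about 10⁴ cells/ml and were incubated 48–72 h at 28 °C. The MIC was recorded.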

Bacillus subtilis = assay: Antibacterial activity against Bacillus subtilis ATCC 6633 after 24 hrs; type: functional; conditions: ATCC 6633, 24 h; procedure, shortened: as §1
Aspergillus fumigatus = assay: Antifungal activity against Aspergillus fumigatus HIC6094 after 48 to 72 hrs; type: functional; procedure, shortened: as §2
Proteus vulgaris = assay: Antibacterial activity against Proteus vulgaris ATCC 3851 after 24 hrs; type: functional; conditions: ATCC 3851, 24 h; procedure, shortened: as §1
Salmonella typhimurium = assay: Antibacterial activity against Salmonella Typhimurium ATCC 14028 after 24 hrs; type: functional, Salmonella enterica subsp. enterica serovar Typhimurium; conditions: Salmonella enterica, ATCC 14028, 24 h; procedure, shortened: as §1
Staphylococcus aureus = assay: Antibacterial activity against Staphylococcus aureus ATCC 6538p after 24 hrs; type: functional; procedure, shortened: as §1
Trichophyton benhamiae = assay: Antifungal activity against Trichophyton mentagrophytes IFO 40996 after 48 to 72 hrs; type: functional, Arthroderma benhamiae; procedure, shortened: as §2

Structure (SMILES) | MIC (Micrococcus luteus) [µg/mL] | MIC (Escherichia coli) [µg/mL] | MIC (Candida albicans) [µg/mL] | MIC (Trichophyton rubrum) [µg/mL] | MIC (Bacillus subtilis) [µg/mL] | MIC (Aspergillus fumigatus) [µg/mL] | MIC (Proteus vulgaris) [µg/mL] | MIC (Salmonella typhimurium) [µg/mL] | MIC (Staphylococcus aureus) [µg/mL] | MIC (Trichophyton benhamiae) [µg/mL]
Oc1ccc(Cc2ccc(O)c(O)c2)cc1O | > 100 | > 100 | > 100 | > 100 | > 100 | > 100 | > 100 | > 100 | > 100 | > 100
Oc1c(Br)cc(Cc2cc(Br)c(O)c(Br)c2)cc1Br | > 100 | > 100 | > 100 | > 100 | > 100 | > 100 | > 100 | > 100 | > 100 | > 100
NCCc1cc(Br)c(O)c(Br)c1 | > 100 | > 100 | 100 (≈ 339 µM) | > 100 | > 100 | > 100 | > 100 | > 100 | 100 (≈ 339 µM) | > 100
OCc1cc(O)c(O)c(Br)c1Br [LANOSOL] | > 100 | > 100 | > 100 | 50 (≈ 168 µM) | > 100 | > 100 | > 100 | > 100 | > 100 | 50 (≈ 168 µM)
COCc1cc(O)c(O)c(Br)c1Cc1cc(O)c(O)c(Br)c1Br | 25 (≈ 48.7 µM) | > 100 | 25 (≈ 48.7 µM) | 25 (≈ 48.7 µM) | 25 (≈ 48.7 µM) | 25 (≈ 48.7 µM) | 25 (≈ 48.7 µM) | 25 (≈ 48.7 µM) | 25 (≈ 48.7 µM) | 25 (≈ 48.7 µM)
Oc1c(Br)cc(Cc2cc(Br)c(O)c(Br)c2O)c(O)c1Br | > 100 | > 100 | > 100 | > 100 | > 100 | > 100 | > 100 | > 100 | > 100 | > 100
CC1(C)S[C@@H]2[C@H](NC(=O)[C@H](N)c3ccccc3)C(=O)N2[C@H]1C(=O)O [AMPICILLIN] | 1.56 (≈ 4.46 µM) | 12.5 (≈ 35.8 µM) |  |  | 1.56 (≈ 4.46 µM) |  | 3.12 (≈ 8.93 µM) | 3.12 (≈ 8.93 µM) | 1.56 (≈ 4.46 µM) | 
C[C@@H]1[C@H](O)[C@@H](C)/C=C/C=C/C=C/C=C/C=C/C=C/C=C/[C@H](O[C@@H]2O[C@H](C)[C@@H](O)[C@H](N)[C@@H]2O)C[C@@H]2O[C@](O)(C[C@@H](O)C[C@@H](O)[C@H](O)CC[C@@H](O)C[C@@H](O)CC(=O)O[C@H]1C)C[C@H](O)[C@H]2C(=O)O [AMPHOTERICIN B] |  |  | 6.25 (≈ 6.76 µM) | 3.12 (≈ 3.38 µM) |  | 3.12 (≈ 3.38 µM) |  |  |  | 3.12 (≈ 3.38 µM)
COCc1cc(O)c(O)c(Br)c1Br | > 100 | > 100 | 100 (≈ 321 µM) | 12.5 (≈ 40.1 µM) | > 100 | > 100 | > 100 | > 100 | > 100 | 12.5 (≈ 40.1 µM)
Oc1c(Br)cc(Br)cc1Cc1cc(Br)cc(Br)c1O | 1.56 (≈ 3.02 µM) | > 100 | > 100 | > 100 | 1.56 (≈ 3.02 µM) | > 100 | 1.56 (≈ 3.02 µM) | 3.12 (≈ 6.05 µM) | 1.56 (≈ 3.02 µM) | > 100
OCc1cc(O)c(O)c(Br)c1Cc1cc(O)c(O)c(Br)c1Br | 50 (≈ 100 µM) | > 100 | 100 (≈ 200 µM) | 50 (≈ 100 µM) | 100 (≈ 200 µM) | > 100 | 100 (≈ 200 µM) | 100 (≈ 200 µM) | 50 (≈ 100 µM) | 50 (≈ 100 µM)
Oc1cc(Cc2cc(O)c(O)c(Br)c2Br)c(Br)c(Br)c1O | 25 (≈ 45.6 µM) | > 100 | 1.56 (≈ 2.85 µM) | 1.56 (≈ 2.85 µM) | 25 (≈ 45.6 µM) | 0.78 (≈ 1.42 µM) | 50 (≈ 91.3 µM) | 50 (≈ 91.3 µM) | 25 (≈ 45.6 µM) | 1.56 (≈ 2.85 µM)
Oc1ccc(Cc2ccc(O)c(Br)c2)cc1Br | 12.5 (≈ 34.9 µM) | > 100 | > 100 | > 100 | 12.5 (≈ 34.9 µM) | > 100 | 25 (≈ 69.8 µM) | 25 (≈ 69.8 µM) | 25 (≈ 69.8 µM) | > 100
Oc1ccc(Br)cc1Cc1cc(Br)ccc1O | 1.56 (≈ 4.36 µM) | > 100 | > 100 | > 100 | 3.12 (≈ 8.71 µM) | > 100 | 3.12 (≈ 8.71 µM) | 3.12 (≈ 8.71 µM) | 3.12 (≈ 8.71 µM) | > 100
Oc1ccc(Cc2cc(Br)c(O)c(Br)c2)cc1Br | 6.25 (≈ 14.3 µM) | > 100 | > 100 | > 100 | 6.25 (≈ 14.3 µM) | > 100 | 6.25 (≈ 14.3 µM) | 6.25 (≈ 14.3 µM) | 12.5 (≈ 28.6 µM) | > 100
Oc1ccccc1Cc1cc(Br)ccc1O | 25 (≈ 89.6 µM) | > 100 | > 100 | > 100 | 25 (≈ 89.6 µM) | > 100 | 25 (≈ 89.6 µM) | 25 (≈ 89.6 µM) | 25 (≈ 89.6 µM) | > 100
OCc1cc(O)c(O)cc1Cc1ccc(O)c(O)c1 | > 100 | > 100 | > 100 | > 100 | > 100 | > 100 | > 100 | > 100 | > 100 | > 100
